# Not all results are given here.
# Apaf-1 act = human Apaf-1 activation | Apaf-1 apoptosome caspase-3 activation, DEVD-Rh110 fluorescence; hits give low values | activity change, negative = activation, % at 20 µM | 330,000 compounds, 0.31% hits | AID 489031;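 active means activity change at or below -40% at 20 µM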
# Target sequence (O14727 whole entry, looked up): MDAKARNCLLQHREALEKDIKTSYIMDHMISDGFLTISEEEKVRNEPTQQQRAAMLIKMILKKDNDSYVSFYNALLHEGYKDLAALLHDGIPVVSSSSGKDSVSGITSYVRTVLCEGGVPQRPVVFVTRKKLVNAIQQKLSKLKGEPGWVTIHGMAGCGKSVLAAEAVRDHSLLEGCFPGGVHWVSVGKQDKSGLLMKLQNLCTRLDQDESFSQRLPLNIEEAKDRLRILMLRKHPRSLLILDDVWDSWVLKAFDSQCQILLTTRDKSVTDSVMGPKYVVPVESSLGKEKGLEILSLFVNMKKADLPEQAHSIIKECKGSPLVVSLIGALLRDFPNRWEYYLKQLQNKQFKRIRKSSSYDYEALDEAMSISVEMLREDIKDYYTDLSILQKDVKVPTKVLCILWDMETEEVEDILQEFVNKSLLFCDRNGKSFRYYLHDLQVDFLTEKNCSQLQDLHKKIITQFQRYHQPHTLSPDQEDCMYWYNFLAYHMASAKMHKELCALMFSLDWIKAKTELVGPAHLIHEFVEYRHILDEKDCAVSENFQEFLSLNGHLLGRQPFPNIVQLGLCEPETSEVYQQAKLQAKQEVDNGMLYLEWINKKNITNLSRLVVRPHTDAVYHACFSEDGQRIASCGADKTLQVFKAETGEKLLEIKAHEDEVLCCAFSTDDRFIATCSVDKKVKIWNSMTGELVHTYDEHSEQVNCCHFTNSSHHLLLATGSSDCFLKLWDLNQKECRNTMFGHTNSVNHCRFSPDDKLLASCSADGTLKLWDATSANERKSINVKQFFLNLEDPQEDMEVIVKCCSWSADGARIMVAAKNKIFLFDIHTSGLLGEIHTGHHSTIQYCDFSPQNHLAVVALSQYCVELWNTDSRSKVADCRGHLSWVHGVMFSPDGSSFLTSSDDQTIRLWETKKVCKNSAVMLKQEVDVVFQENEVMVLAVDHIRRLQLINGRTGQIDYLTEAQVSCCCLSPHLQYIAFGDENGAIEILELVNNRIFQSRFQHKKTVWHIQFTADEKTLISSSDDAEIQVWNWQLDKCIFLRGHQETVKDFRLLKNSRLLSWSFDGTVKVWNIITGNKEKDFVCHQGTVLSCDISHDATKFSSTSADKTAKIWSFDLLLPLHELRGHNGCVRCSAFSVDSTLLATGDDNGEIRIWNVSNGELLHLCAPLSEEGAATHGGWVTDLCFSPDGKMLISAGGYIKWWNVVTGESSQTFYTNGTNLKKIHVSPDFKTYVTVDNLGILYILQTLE
#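 Schedule: 30 min preincubation, 50 min reaction, room temperature / System: biochemical Apaf-1 apoptosome reconstitution / Medium: 20 mM HEPES pH 7.5 with CHAPS, BSA / Evaluation: Caspase-3 cleavage activity downstream of Apaf-1 activation / Detection: Caspase-3-released Rh110 fluorescence, 540 nm emission, 480 nm excitation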
# Rh110 interf act = interferes with Rh110 fluorescence, flagging false Apaf-1 activators. shares compounds with Apaf-1 act. Rh110 fluorescence interference, quenched caspase reaction, Ex480/Em540. fluorescence interference (activity change), % at 20 µM, hits read low. 980 tested, under 10 active. AID 504616;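 active means mean activity change at or below -40% when tested at 20 µM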
# Apaf-1 act conf2 = Apaf-1 (human) activation, single-dose confirmed; 980 compounds, 5% hits; activity change, negative = activation, % at 20 µM; reconstituted apoptosome caspase-3 activity, DEVD-Rh110 fluorescence; hits give low values; shares compounds with Apaf-1 act;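 active means mean activity change at or below -40%, meaning activation of 40% or more, at 20 µM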
# Apaf1 act interf = counter-screen for Apaf-1 activators: fluorescence interference, dose response. shares compounds with Apaf-1 act. fluorescence interference counterscreen, Apaf-1 activator assay. EC50, µM. 55 tested, under 10 active. AID 588592; call rule not given here
# The depositor's hits bear a star; . = no result given.
SMILES,Apaf-1 act,Rh110 interf act,Apaf-1 act conf2,others
O=C(NCc1ccco1)Nc1ccc2nsnc2c1,59,.,.,
Cc1ccc(C(=O)NCCN2C3=NC[C@H](C)N3C[C@H]2Cc2ccc(O)cc2)cc1Br,-440*,0,8,
O=C(Nc1ccc(Oc2ccccc2)cc1)C1CCN(c2c3c(nc4ncnn24)CCC3)CC1,41,.,.,
COc1ccc(-c2cn(Cc3ccc4ccccc4c3)nn2)cc1,-123*,4,8,
CCC[C@@H](CN1CCC[C@H]1CN1C(N)=NC[C@H]1CC(C)C)N1C[C@@H](Cc2ccccc2)N(CCCC2CCCC2)C1=N,59,.,.,
COc1ccc(NC(=O)c2cc(-c3ccncc3)nc3ccc(Br)cc23)cc1OC,45,.,.,
Cc1ccc(NC(=O)CSc2nc3ccccc3c(=O)n2CCCN2CCCCC2)cc1C,55,.,.,
Cc1cc(C)nc(NS(=O)(=O)c2ccc(N)cc2)n1,-3,.,.,
COc1ccc(NC(=O)c2c[nH]n3c(=O)cc(C4CCN(C(=O)OC(C)(C)C)CC4)nc23)cc1Cl,42,.,.,
CCSc1ccc2c(c1)N(CCCN1CCN(C)CC1)c1ccccc1S2,57,.,.,
CCOc1c(O)ccc(/C=C2\SC(=S)NC2=O)c1[N+](=O)[O-],56,.,.,
C#CCOCCOCCOCCNc1nc(N2CCN(C(=O)CCCCCCCCCCNC(=O)[C@H](CCCCN)n3cc(CCO)nn3)CC2)nc(N2CCN(C(=O)CCCCCCCCCCNC(=O)[C@H](CCCCN)n3cc(C[C@@H](C)CC)nn3)CC2)n1,68,.,.,
O=C(Nc1ccc2nsnc2c1)N1CCCCC1,73,.,.,
Nc1c(N2CCCC2)cc(Cl)c2nonc12,96,.,.,
COc1ccc(NS(=O)(=O)c2cccc(C(=O)N3CCCCCCC3)c2)cc1,45,.,.,
Cc1c(C(=O)N(CCc2ccccc2)Cc2ccccc2)cccc1[N+](=O)[O-],41,.,.,
O=C1C2C3C=CC(CC3)C2C(=O)N1c1cccc(C(F)(F)F)c1 (stereo not drawn),-120*,16,20,
Cc1c(CCOC(=O)CC23CC4CC(CC(C4)C2)C3)sc[n+]1CC(=O)c1ccc(Br)cc1,49,.,.,
C/C(=C\C(=S)Nc1ccccc1)Nc1cccc2ccccc12,97,.,.,
O=C(CSc1ccccn1)N1CCN(c2ccccc2)CC1,-49*,-10,6,
O=C(NC1CCS(=O)(=O)C1)Oc1ccccc1 (stereo not drawn),51,.,.,
Cc1ccc(C=Nc2ccccc2C(=O)Nc2ccccc2)cc1,-464*,5,8,
COCCNc1nc2nonc2nc1N(C)Cc1cccc2cnccc12,-346*,-2,11,
COc1ccc(CC(=O)N(C)CC(=O)Nc2c(C)cccc2C)cc1S(=O)(=O)N1CCOCC1,60,.,.,
O=C(O)c1cccc(-c2ccc(/C=c3/sc4nc5ccccc5n4c3=O)o2)c1,-195*,5,41,Apaf1 act interf=>100
SMILES,Apaf-1 act,Rh110 interf act,Apaf-1 act conf2,others
CC(=O)c1cccc(-c2ccc3c(=O)[nH]c(Nc4ccccc4)cc3c2)c1,96,.,.,Apaf1 act interf=>100
COC(=O)NCc1ccc(Cl)c(Cl)c1,-71*,-3,-3,
C=C(C)C(=O)Nc1cccc(C2=NOC3(C2)C[C@@H](C(N)=O)N(C(=O)C(=C)C)C3)c1 (stereo partly drawn),-291*,1,-133*,Apaf1 act interf=>100
Cc1[nH]n(-c2ccccc2)c(=O)c1/C=N/NC(=O)c1cccc(F)c1,62,.,.,
CCOc1cc(C2C(C(C)=O)=C(O)C(=O)N2CCc2c[nH]c3ccccc23)ccc1O (stereo not drawn),49,.,.,
Cc1cccc(C(=O)N/C(=C\c2ccco2)C(=O)N2CCCC2)c1,-134*,1,4,
CCc1nnc(NC(=O)c2ccc(S(=O)(=O)N3CCCCC3)cc2)s1,55,.,.,
CCN(CC)c1nc(N)c2c(N)nc(OC)cc2c1C#N,46,.,.,
N#Cc1c(NC(=O)c2ccc(Br)o2)n(-c2ccccc2)c2nc3ccccc3nc12,96,.,.,
CC1=NN(c2ccccc2)C(=O)/C1=C/c1cccs1,90,.,.,
CC1CCN(CCc2nc3cc(NC(=O)COc4ccccc4)ccc3n2C)CC1,52,.,.,
CCN(CC)CCOc1ccc(/C(=C(/Cl)c2ccccc2)c2ccccc2)cc1,66,.,.,
CN(C)c1ccc(C(=S)N2CCCCC2)cc1,-335*,-3,2,
S=C(Nc1ccc2nsnc2c1)N1CCCCCC1,93,.,.,
COc1ccc(C(=O)Nc2ccc3c(c2)C(=O)c2ccccc2C3=O)cc1OC,-507*,5,6,Apaf1 act interf=>100
Cc1cc(C)nc(N/N=C/c2ccc(N3CCOCC3)cc2)n1,-68*,9,13,
O=C(NNc1ccccc1C(F)(F)F)c1cccs1,-107*,4,8,
O=C(NC1=C(Nc2ccc(Cl)cc2)C(=O)c2ccccc2C1=O)c1ccccc1,54,.,.,
CCOC(=O)c1sc2nc3c(SCC(=O)O)cc(C(=O)c4ccccc4O)cn3c(=O)c2c1C,-189*,6,-24,
CCCN(CC(=O)Nc1ccccc1C)C(=O)COc1ccc2c(c1)CCC2,60,.,.,
Cc1cc(C)cc(NC2=C(N)C(=O)c3ccccc3C2=O)c1,74,.,.,
Cc1ccc(N2CC(C(=O)N3CCC(C(=O)Nc4nnc(C(C)(C)C)s4)CC3)CC2=O)cc1 (stereo not drawn),-384*,10,12,
CCC(=O)N(CC)C1=C(O)c2ccccc2C(=O)C1=O,55,.,.,
COc1ccc2c(c1)Cc1sc(NC(=O)c3ccco3)nc1-2,85,.,.,
O=C(/C=C\c1ccc2c(c1)OCO2)NC1(C(=O)Nc2ccc3c(c2)OCO3)CCCCC1,-87*,3,14,
SMILES,Apaf-1 act,Rh110 interf act,Apaf-1 act conf2,others
CC1(C(=O)O)Oc2cccnc2NC1=O (stereo not drawn),-221*,-3,7,
CCN(c1ccccc1)S(=O)(=O)c1ccc(Cl)c(NC(=O)COC(=O)c2cc(O)c3ccccc3c2O)c1,48,.,.,
NC1=NC[C@H](c2ccccc2)N1CCc1cc(C(F)(F)F)cc(C(F)(F)F)c1,54,.,.,
Cc1ccc(-c2nn3c(C)nnc3c3ccccc23)cc1S(=O)(=O)NCc1ccccc1,48,.,.,
COc1cc(CCc2ccccc2)c(C(=O)O)c(O)c1C/C=C(/C)CCC=C(C)C,43,.,.,
Cc1noc(C)c1S(=O)(=O)N1CCCC(C(=O)NCC2CCCO2)C1 (stereo not drawn),-89*,9,12,
Nc1c(C(=O)NCc2ccc3c(c2)OCO3)c2nc3ccccc3nc2n1CCCN1CCOCC1,90,.,.,
OCCC1CN(Cc2ccc3ncccc3c2)CCN1Cc1ccccc1 (stereo not drawn),-247*,-1,8,
CCC1CCCCN1CCCNC(=O)CC1Oc2ccc(C)cc2NC1=O (stereo not drawn),-93*,8,11,
O=c1[nH]c(C2CCCN(S(=O)(=O)c3ccccc3F)C2)nc2c1nnn2Cc1ccccc1Cl (stereo not drawn),41,.,.,
CCC1CCc2sc(C(=O)NCC(c3ccc(OC)cc3)N3CCCC3)cc2C1 (stereo not drawn),46,.,.,
CCn1c(SCC(=O)N/N=C/C=C\c2ccco2)nc2ccccc21,47,.,.,
C[C@H](CO)N1C[C@H](C)[C@@H](CN(C)Cc2ccc(Oc3ccccc3)cc2)Oc2c(NC(=O)C3CC3)cccc2C1=O,43,.,.,
Cc1ccsc1C=Nc1ccc(O)cc1,94,.,.,
